The source made the active and inactive calls. The rule behind the calls is not given here.
Legend:
[1] = molecular target: Mitogen-activated protein kinase 9 (Homo sapiens) (UniProt P45984); assay: Binding affinity to JNK2
[2] = molecular target: T1, C-X-C chemokine receptor type 2 (Homo sapiens) (UniProt P25025); assay: Binding affinity to CXCR2
T1 sequence (whole entry): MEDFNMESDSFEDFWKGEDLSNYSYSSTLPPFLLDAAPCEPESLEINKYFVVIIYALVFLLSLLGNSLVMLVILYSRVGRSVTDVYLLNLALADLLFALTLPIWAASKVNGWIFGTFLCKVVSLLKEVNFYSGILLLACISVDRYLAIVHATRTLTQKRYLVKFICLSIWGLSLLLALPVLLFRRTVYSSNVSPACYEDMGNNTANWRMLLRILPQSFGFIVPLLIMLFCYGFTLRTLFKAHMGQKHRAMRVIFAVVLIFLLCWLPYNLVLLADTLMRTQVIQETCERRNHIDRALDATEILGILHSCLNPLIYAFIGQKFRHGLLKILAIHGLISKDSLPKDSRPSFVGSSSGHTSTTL

[3] = molecular target: T2, Tyrosine-protein kinase ZAP-70 (Homo sapiens) (UniProt P43403); assay: Binding affinity to Zap70
T2 sequence (whole entry): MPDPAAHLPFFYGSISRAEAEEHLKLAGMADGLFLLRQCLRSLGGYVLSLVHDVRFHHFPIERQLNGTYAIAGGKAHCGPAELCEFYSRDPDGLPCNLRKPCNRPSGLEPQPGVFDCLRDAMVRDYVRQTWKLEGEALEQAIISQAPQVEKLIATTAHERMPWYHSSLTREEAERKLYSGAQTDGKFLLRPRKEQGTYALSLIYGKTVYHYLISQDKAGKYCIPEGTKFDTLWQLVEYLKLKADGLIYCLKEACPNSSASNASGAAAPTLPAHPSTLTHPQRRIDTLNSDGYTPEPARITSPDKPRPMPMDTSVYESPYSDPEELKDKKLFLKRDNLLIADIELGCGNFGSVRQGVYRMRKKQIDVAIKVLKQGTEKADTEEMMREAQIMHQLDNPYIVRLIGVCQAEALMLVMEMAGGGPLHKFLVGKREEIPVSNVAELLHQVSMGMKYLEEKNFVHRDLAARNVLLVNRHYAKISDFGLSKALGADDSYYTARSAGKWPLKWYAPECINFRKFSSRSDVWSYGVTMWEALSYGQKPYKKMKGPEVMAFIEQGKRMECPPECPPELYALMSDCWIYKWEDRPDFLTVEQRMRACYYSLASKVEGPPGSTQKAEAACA

[4] = molecular target: Proto-oncogene tyrosine-protein kinase Src (Homo sapiens) (UniProt P12931); assay: Binding affinity to SRC
[5] = molecular target: RAC-alpha serine/threonine-protein kinase (Homo sapiens) (UniProt P31749); assay: Inhibition of IL8-induced Akt phosphorylation in human neutrophils at 0.06 uM
In short: (§1)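 Purified human neutrophils (1 × 10⁷ cells/mL) were pretreated 30 min with compound, then exposed to 10 nM IL8 or none for 5 min at 37 °C. Cells were lysed in NP40 buffer, and protein was quantified by BCA. Then […] protein per lane was run on 12% SDS-PAGE, blotted to nitrocellulose, and probed overnight at 4 °C with anti-phospho-Akt mAb. Detection was by ECL.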

Homo sapiens [6] = species: Homo sapiens; assay: Inhibition of pyk2 60-70Kda region in human neutrophils assessed as reduction of IL8 stimulated tyrosin phosphorylation at 0.06 uM after 30 mins
In short: (§2)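 Neutrophils (2.5 × 10⁷ cells/mL) were treated with 10⁻³ M diisopropylfluorophosphate for 30 min at room temperature. They were then incubated 30 min ± compound and stimulated with 10⁻⁷ M IL8 for 0.5 min. Samples were boiled in SDS buffer and run on 7.5-20% SDS-PAGE, then blotted to nitrocellulose. Blots were probed overnight at 4 °C with anti-phosphotyrosine mAb 4G10 and detected by ECL. Ponceau S staining confirmed equal loading.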

Homo sapiens [7] = species: Homo sapiens; assay: Inhibition of pyk2 50Kda region in human neutrophils assessed as reduction of IL8 stimulated tyrosin phosphorylation at 0.06 uM after 30 mins; in short: as §2
[8] = molecular target: RAC-alpha serine/threonine-protein kinase (Homo sapiens) (UniProt P31749); assay: Inhibition of IL8-induced Akt phosphorylation in human neutrophils at 0.01 uM; in short: as §1
Homo sapiens [9] = species: Homo sapiens; assay: Inhibition of pyk2 60-70Kda region in human neutrophils assessed as reduction of IL8 stimulated tyrosin phosphorylation at 0.01 uM after 30 mins; in short: as §2
Homo sapiens [10] = species: Homo sapiens; assay: Inhibition of pyk2 50Kda region in human neutrophils assessed as reduction of IL8 stimulated tyrosin phosphorylation at 0.01 uM after 30 mins; in short: as §2
Homo sapiens [11] = species: Homo sapiens; assay: Inhibition of pyk2 50Kda region in human neutrophils assessed as reduction of IL8 stimulated tyrosin phosphorylation at 0.05 uM after 30 mins; in short: as §2
Homo sapiens [12] = species: Homo sapiens; assay: Inhibition of pyk2 60-70Kda region in human neutrophils assessed as reduction of IL8 stimulated tyrosin phosphorylation at 0.05 uM after 30 mins; in short: as §2
[13] = molecular target: RAC-alpha serine/threonine-protein kinase (Homo sapiens) (UniProt P31749); assay: Inhibition of IL8-induced Akt phosphorylation in human neutrophils at 0.05 uM; in short: as §1

Chain of Mitogen-activated protein kinase 9 (Homo sapiens) (P45984 whole entry, looked up): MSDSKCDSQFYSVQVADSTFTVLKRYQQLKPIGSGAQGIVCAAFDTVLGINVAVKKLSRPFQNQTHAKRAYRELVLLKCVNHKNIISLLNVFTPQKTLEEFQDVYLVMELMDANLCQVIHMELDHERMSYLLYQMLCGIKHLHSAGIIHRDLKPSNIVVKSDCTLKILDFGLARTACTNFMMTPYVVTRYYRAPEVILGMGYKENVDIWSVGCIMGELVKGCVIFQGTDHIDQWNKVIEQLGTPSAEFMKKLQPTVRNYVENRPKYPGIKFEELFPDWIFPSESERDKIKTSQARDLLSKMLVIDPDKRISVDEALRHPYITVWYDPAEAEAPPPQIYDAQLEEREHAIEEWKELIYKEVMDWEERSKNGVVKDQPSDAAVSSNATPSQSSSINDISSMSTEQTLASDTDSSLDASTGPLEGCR
Chain of RAC-alpha serine/threonine-protein kinase (Homo sapiens) (P31749 whole entry): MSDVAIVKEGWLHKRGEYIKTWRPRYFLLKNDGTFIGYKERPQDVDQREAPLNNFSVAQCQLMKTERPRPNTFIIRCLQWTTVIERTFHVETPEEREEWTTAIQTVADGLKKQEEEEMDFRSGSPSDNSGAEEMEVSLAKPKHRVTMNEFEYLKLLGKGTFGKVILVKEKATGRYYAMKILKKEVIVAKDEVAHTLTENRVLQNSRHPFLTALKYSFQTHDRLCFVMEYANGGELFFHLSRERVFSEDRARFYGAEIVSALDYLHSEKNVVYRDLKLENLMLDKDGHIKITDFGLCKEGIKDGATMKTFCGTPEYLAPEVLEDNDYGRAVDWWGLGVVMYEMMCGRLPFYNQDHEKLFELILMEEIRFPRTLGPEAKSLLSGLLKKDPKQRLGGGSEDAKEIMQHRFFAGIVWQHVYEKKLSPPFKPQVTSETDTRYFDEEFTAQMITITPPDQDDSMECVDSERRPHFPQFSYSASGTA
Chain of Proto-oncogene tyrosine-protein kinase Src (Homo sapiens) (P12931 2-536 limits assumed): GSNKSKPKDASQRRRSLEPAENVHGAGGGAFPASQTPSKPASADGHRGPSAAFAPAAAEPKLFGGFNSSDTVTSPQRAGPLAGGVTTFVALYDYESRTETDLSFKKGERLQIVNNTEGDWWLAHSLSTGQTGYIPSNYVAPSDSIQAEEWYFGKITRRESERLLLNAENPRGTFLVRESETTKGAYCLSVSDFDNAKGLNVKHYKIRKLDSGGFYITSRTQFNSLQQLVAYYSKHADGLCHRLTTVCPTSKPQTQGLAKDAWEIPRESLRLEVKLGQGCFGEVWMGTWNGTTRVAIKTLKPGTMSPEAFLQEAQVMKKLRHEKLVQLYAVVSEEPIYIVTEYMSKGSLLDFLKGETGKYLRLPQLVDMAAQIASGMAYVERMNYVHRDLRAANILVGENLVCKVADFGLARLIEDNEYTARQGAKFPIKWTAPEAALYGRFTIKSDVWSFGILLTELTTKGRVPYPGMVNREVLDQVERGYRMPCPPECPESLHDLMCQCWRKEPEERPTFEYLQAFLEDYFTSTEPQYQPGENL

| Structure (SMILES) | Activity [1] | Activity [2] | Activity [3] | Activity [4] | Activity [5] | inhibition (Homo sapiens [6]) [%] | inhibition (Homo sapiens [7]) [%] | Activity [8] | inhibition (Homo sapiens [9]) [%] | inhibition (Homo sapiens [10]) [%] | inhibition (Homo sapiens [11]) [%] | inhibition (Homo sapiens [12]) [%] | Activity [13] |
| --- | --- | --- | --- | --- | --- | --- | --- | --- | --- | --- | --- | --- | --- |
| CCOC(=O)c1cnn(CC(O)c2ccccc2)c1NC(=O)NC(C)C (stereo unspecified) | inactive | inactive | inactive | inactive | inactive | 53 | 20 | – | – | – | – | – | – |
| CCOC(=O)c1cnn(CC(O)c2ccccc2)c1NC(=O)NCc1ccccc1 (stereo unspecified) | inactive | inactive | inactive | inactive | – | – | – | inactive | 63 | 70 | – | – | – |
| CCOC(=O)c1cnn(CC(O)c2ccccc2)c1NC(=O)Nc1ccccc1 (stereo unspecified) | inactive | inactive | inactive | inactive | – | – | – | – | – | – | 71 | 81 | inactive |

— ChEMBL document CHEMBL1146234, “Synthesis and biological evaluation of N-pyrazolyl-N'-alkyl/benzyl/phenylureas: a new class of potent inhibitors of interleukin 8-induced neutrophil chemotaxis” (J Med Chem, 2007)
